Measurements taken from ChEMBL document CHEMBL2021854, “2-Aminopyrimidine based 4-aminoquinoline anti-plasmodial agents. Synthesis, biological activity, structure-activity relationship and mode of action studies” (Eur J Med Chem, 2012).

How the values were obtained:
[1] = Inhibition of beta-hematin formation assessed as Ferriprotoporphyrin IX biomineralisation at 1 mg/ml after 24 hrs; type: functional
Method in brief: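 Hemin chloride (0.5 mg/ml in DMSO) mixed with 0.5 M sodium acetate buffer pH 4.4 and drug or solvent control, incubated 37 °C for 24 h. Pellet washed with DMSO to remove unreacted hemin, dissolved in 0.1 N NaOH, absorbance read at 405 nm; percent inhibition relative to control. Highest concentration tested 1 mg/ml.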

Plasmodium falciparum [2] = assay: Antiplasmodial activity chloroquine-sensitive Plasmodium falciparum 3D7 infected in human A+ erythrocytes assessed as inhibition of [3H]-hypoxanthine incorporation after 24 hrs by scintillation counting; type: functional, organism-based
Plasmodium falciparum [3] = assay: Resistant factor, ratio of IC50 for chloroquine-resistant Plasmodium falciparum K1 to IC50 for chloroquine-sensitive Plasmodium falciparum 3D7; type: functional
Method in brief: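 Resistance factor computed as IC50 against K1 divided by IC50 against 3D7, both from the [3H]hypoxanthine incorporation assay.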

Plasmodium falciparum [4] = assay: Antiplasmodial activity chloroquine-resistant Plasmodium falciparum K1 infected in human A+ erythrocytes assessed as inhibition of [3H]-hypoxanthine incorporation after 24 hrs by scintillation counting; type: functional, organism-based
Human alphaherpesvirus 3 [5] = assay: Antiviral activity against thymidine kinase-deficient […] infected in HEL cells assessed as reduction of virus plaque formation after 4 days; type: functional, organism-based; conditions: Human alphaherpesvirus 3, 07-1, HEL, 96 h
Human alphaherpesvirus 3 [6] = assay: Antiviral activity against […] expressing thymidine kinase infected in HEL cells assessed as reduction of virus plaque formation after 4 days; type: functional, cell-based; conditions: Human alphaherpesvirus 3, strain Oka vaccine, 96 h
Influenza A virus [7] = assay: Antiviral activity against Influenza A virus H3N2 infected in MDCK cells assessed as reduction visual scoring of virus-induced cytopathogenicity after 4 days; type: functional, organism-based; conditions: 96 h
Method in brief: (§1)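 MDCK monolayers infected with 100 CCID50 of influenza A (H1N1 or H3N2) or influenza B, with varying compound concentrations. Cytopathicity read when untreated infected controls reached complete CPE.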

[8] = Selectivity index, ratio of CC50 for MDCK cells to IC50 for chloroquine-resistant Plasmodium falciparum K1; type: functional
Method in brief: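 Selectivity index computed as MTS-based CC50 on MDCK cells divided by IC50 against P. falciparum K1.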

[9] = system: Human immunodeficiency virus 2; assay: Antiviral activity against HIV2 infected in human CEM cells assessed as inhibition of virus-induced cytopathic effect after 4 days; type: functional, organism-based; conditions: Human immunodeficiency virus 2, CCRF-CEM, 96 h
Method in brief: (§2)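 CEM T-lymphocytes (~3 × 10^5 cells/ml) were infected with HIV-1 IIIB or HIV-2 ROD at ~100 CCID50, then immediately plated with a range of compound concentrations. Giant cell formation was scored microscopically after 4 days at 37 °C. Cytostatic activity was tested in parallel in uninfected CEM cells.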

[10] = system: Feline infectious peritonitis virus; assay: Antiviral activity against FIPV infected in cat CRFK cells assessed as inhibition of virus-induced cytopathic effect after 4 days by colorimetric formazan-based MTS assay; type: functional, cell-based; conditions: Alphacoronavirus 1, CRFK, 96 h
[11] = system: Respiratory syncytial virus; assay: Antiviral activity against Respiratory syncytial virus infected in human HeLa cells assessed as inhibition of virus-induced cytopathogenicity after 4 days; type: functional, organism-based; conditions: 96 h
Method in brief: (§3)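 Confluent HEL, Vero or HeLa monolayers were inoculated with 100 CCID50 of virus in the presence of varying concentrations of compound. Cytopathicity was scored when it reached completion in untreated, virus-infected control cultures.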

Human alphaherpesvirus 2 = assay: Antiviral activity against HSV2 G infected in HEL cells assessed as inhibition of virus-induced cytopathogenicity after 4 days; type: functional, organism-based; conditions: Human alphaherpesvirus 2, strain G, 96 h; method in brief: as §3
[12] = Cytotoxicity against MDCK cells assessed as minimum compound concentration required to causes microscopically detectable alteration of normal cell morphology; type: cell-based, Canis lupus familiaris; conditions: dog
Method in brief: (§4)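 Confluent, non-proliferating cell cultures were exposed to the compounds. The endpoint was the minimum concentration producing a microscopically detectable alteration of normal cell morphology.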

[13] = Cytotoxicity against cat CRFK cells assessed as cell viability by colorimetric formazan-based MTS assay; parameters: species or system Felis catus; conditions: crfk
Human betaherpesvirus 5 [14] = assay: Antiviral activity against Human cytomegalovirus Davis infected in HEL cells assessed as inhibition of virus plaque formation after 4 days; type: functional, organism-based; conditions: Human betaherpesvirus 5, Davis, 96 h
Influenza B virus [15] = assay: Antiviral activity against Influenza B virus infected in MDCK cells assessed as inhibition of virus-induced cytopathogenicity after 4 days by colorimetric formazan-based MTS assay; type: functional, organism-based; conditions: 96 h
Punta Toro virus = assay: Antiviral activity against Punta Toro virus infected in african green monkey Vero cells assessed as inhibition of virus-induced cytopathogenicity after 4 days; type: functional, organism-based; conditions: 96 h; method in brief: as §3
Coxsackievirus B4 [16] = assay: Antiviral activity against Coxsackie virus B4 infected in african green monkey Vero cells assessed as inhibition of virus-induced cytopathogenicity after 4 days; type: functional, organism-based; conditions: Enterovirus B, 96 h; method in brief: as §3
[17] = Cytotoxicity against human HeLa cells assessed as minimum compound concentration required to causes microscopically detectable alteration of normal cell morphology; type: cell-based; method in brief: as §4
Influenza A virus [18] = assay: Antiviral activity against Influenza A virus H1N1 infected in MDCK cells assessed as inhibition of virus-induced cytopathogenicity after 4 days by colorimetric formazan-based MTS assay; type: functional, organism-based; conditions: 96 h
Sindbis virus = assay: Antiviral activity against Sindbis virus infected in african green monkey Vero cells assessed as inhibition of virus-induced cytopathogenicity after 4 days; type: functional, organism-based; conditions: 96 h; method in brief: as §3
[19] = system: Vesicular stomatitis virus; assay: Antiviral activity against Vesicular stomatitis virus infected in HeLa cells assessed as inhibition of virus-induced cytopathogenicity after 4 days; type: functional, organism-based; conditions: 96 h
Method in brief: (§5)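 Confluent HEL or HeLa monolayers infected with 100 CCID50 of virus in the presence of varying compound concentrations.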

[20] = system: Vesicular stomatitis virus; assay: Antiviral activity against Vesicular stomatitis virus infected in HEL cells assessed as inhibition of virus-induced cytopathogenicity after 4 days; type: functional, organism-based; conditions: 96 h; method in brief: as §5
Coxsackievirus B4 [21] = assay: Antiviral activity against Coxsackie virus B4 infected in human HeLa cells assessed as inhibition of virus-induced cytopathogenicity after 4 days; type: functional, organism-based; conditions: Enterovirus B, 96 h; method in brief: as §3
Influenza A virus [22] = assay: Antiviral activity against Influenza A virus H1N1 infected in MDCK cells assessed as reduction visual scoring of virus-induced cytopathogenicity after 4 days; type: functional, organism-based; conditions: 96 h; method in brief: as §1
Human alphaherpesvirus 1 [23] = assay: Antiviral activity against HSV1 KOS infected in HEL cells assessed as inhibition of virus-induced cytopathogenicity after 4 days; type: functional, organism-based; conditions: Human alphaherpesvirus 1, KOS, 96 h; method in brief: as §5
Human respirovirus 3 = assay: Antiviral activity against Parainfluenza-3 virus infected in african green monkey Vero cells assessed as inhibition of virus-induced cytopathogenicity after 4 days; type: functional, organism-based; conditions: Human respirovirus 3, Vero, 96 h; method in brief: as §3
HeLa = assay: Cytotoxicity against human HeLa cells assessed as cell viability by colorimetric formazan-based MTS assay
[24] = Cytotoxicity against human HEL cells assessed as minimum compound concentration required to causes microscopically detectable alteration of normal cell morphology; type: cell-based; method in brief: as §4
MDCK = assay: Cytotoxicity against MDCK cells assessed as cell viability by colorimetric formazan-based MTS assay; parameters: species or system Canis lupus familiaris; conditions: dog, mdck
Method in brief: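 Cytotoxicity on MDCK cells; 50% cytotoxic concentration from cell viability measured by colorimetric formazan-based MTS assay.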

Influenza B virus [25] = assay: Antiviral activity against Influenza B virus infected in MDCK cells assessed as reduction visual scoring of virus-induced cytopathogenicity after 4 days; type: functional, organism-based; conditions: 96 h; method in brief: as §1
[26] = system: Human immunodeficiency virus 1; assay: Antiviral activity against HIV1 infected in human CEM cells assessed as inhibition of virus-induced cytopathic effect after 4 days; type: functional, organism-based; conditions: Human immunodeficiency virus 1, CCRF-CEM, 96 h; method in brief: as §2
[27] = Cytotoxicity against african green monkey Vero cells assessed as minimum compound concentration required to causes microscopically detectable alteration of normal cell morphology; type: cell-based; conditions: chlorocebus sabaeus; method in brief: as §4
Influenza A virus [28] = assay: Antiviral activity against Influenza A virus H3N2 infected in MDCK cells assessed as inhibition of virus-induced cytopathogenicity after 4 days by colorimetric formazan-based MTS assay; type: functional, organism-based; conditions: 96 h
Felid alphaherpesvirus 1 = assay: Antiviral activity against Feline herpesvirus infected in cat CRFK cells assessed as inhibition of virus-induced cytopathic effect after 4 days by colorimetric formazan-based MTS assay; type: functional, organism-based; conditions: Felid alphaherpesvirus 1, CRFK, 96 h
Human alphaherpesvirus 1 [29] = assay: Antiviral activity against thymidine kinase-deficient acyclovir-resistant HSV1 KOS infected in HEL cells assessed as inhibition of virus-induced cytopathogenicity after 4 days; type: functional, organism-based; conditions: Human alphaherpesvirus 1, KOS, 96 h; method in brief: as §5
[30] = system: Mammalian orthoreovirus 1; assay: Antiviral activity against Reovirus-1 infected in african green monkey Vero cells assessed as inhibition of virus-induced cytopathogenicity after 4 days; type: functional, organism-based; conditions: Mammalian orthoreovirus 1, Vero, 96 h; method in brief: as §3
Human betaherpesvirus 5 [31] = assay: Antiviral activity against Cytomegalovirus AD-169 infected in HEL cells assessed as inhibition of virus plaque formation after 4 days; type: functional, organism-based; conditions: Human betaherpesvirus 5, AD169, HEL, 96 h

Compound: Cc1nc(NCCCNc2ccnc3cc(Cl)ccc23)nc(-c2ccc([N+](=O)[O-])cc2)c1C(=O)OC(C)C
- inhibition [1]: 94%
- IC50 (Plasmodium falciparum [2]): 0.5 µM
- Ratio IC50 (Plasmodium falciparum [3]): 0.3518
- IC50 (Plasmodium falciparum [4]): 0.176 µM

Compound: Cc1nc(NCCNc2ccnc3cc(Cl)ccc23)nc(-c2ccccc2[N+](=O)[O-])c1C(=O)OC(C)C
- EC50 (Human alphaherpesvirus 3 [5]): > 20 µM
- EC50 (Human alphaherpesvirus 3 [6]): > 20 µM
- EC50 (Influenza A virus [7]): > 0.8 µM
- Ratio CC50/IC50 [8]: 22.9
- EC50 [9]: > 2 µM
- IC50 (Plasmodium falciparum [2]): 0.173 µM
- EC50 [10]: > 100 µM
- EC50 [11]: > 100 µM
- EC50 (Human alphaherpesvirus 2): > 100 µM
- MCC [12]: ≥ 800 nM
- CC50 [13]: > 100 µM
- EC50 (Human betaherpesvirus 5 [14]): > 20 µM
- EC50 (Influenza B virus [15]): > 0.8 µM
- EC50 (Punta Toro virus): > 20 µM
- EC50 (Coxsackievirus B4 [16]): > 20 µM
- MCC [17]: > 100 µM
- EC50 (Influenza A virus [18]): > 0.8 µM
- EC50 (Sindbis virus): > 20 µM
- EC50 [19]: > 100 µM
- EC50 [20]: > 20 µM
- EC50 (Coxsackievirus B4 [21]): > 100 µM
- EC50 (Influenza A virus [22]): > 0.8 µM
- EC50 (Human alphaherpesvirus 1 [23]): > 20 µM
- EC50 (Human respirovirus 3): > 20 µM
- Ratio IC50 (Plasmodium falciparum [3]): 0.5555
- CC50 (HeLa): 24.4 µM
- MCC [24]: 100 µM
- CC50 (MDCK): 2.2 µM
- EC50 (Influenza B virus [25]): > 0.8 µM
- EC50 [26]: > 10 µM
- MCC [27]: 100 µM
- EC50 (Influenza A virus [28]): > 0.8 µM
- EC50 (Felid alphaherpesvirus 1): > 100 µM
- EC50 (Human alphaherpesvirus 1 [29]): > 20 µM
- EC50 [30]: > 20 µM
- EC50 (Human betaherpesvirus 5 [31]): > 20 µM
- IC50 (Plasmodium falciparum [4]): 0.096 µM

Compound: Nc1ccn(C[C@@H](CO)OCP(=O)(O)O)c(=O)n1 [CIDOFOVIR]
- EC50 (Human alphaherpesvirus 2): 0.9 µM
- EC50 (Human betaherpesvirus 5 [14]): 0.102 µM
- EC50 [20]: > 250 µM
- EC50 (Human alphaherpesvirus 1 [23]): 0.9 µM
- CC50 (HeLa): 50.8 µM
- MCC [24]: > 317 µM
- EC50 (Human betaherpesvirus 5 [31]): 0.369 µM

Compound: CCOC(=O)c1c(C)nc(NCCCCCCCCCCCCNc2ccnc3cc(Cl)ccc23)nc1-c1ccccc1
- IC50 (Plasmodium falciparum [2]): 0.265 µM
- Ratio IC50 (Plasmodium falciparum [3]): 3.22
- IC50 (Plasmodium falciparum [4]): 0.854 µM

Compound: Cc1nc(NCCCNc2ccnc3cc(Cl)ccc23)nc(-c2ccccc2[N+](=O)[O-])c1C(=O)OC(C)C
- inhibition [1]: 89%
- IC50 (Plasmodium falciparum [2]): 1.96 µM
- Ratio IC50 (Plasmodium falciparum [3]): 0.1173
- IC50 (Plasmodium falciparum [4]): 0.229 µM
